# Source: ChEMBL document CHEMBL3352384, “Synthesis and biological activity of new salicylanilide N,N-disubstituted carbamates and thiocarbamates” (Bioorg Med Chem, 2014)
# Assays:
# Mycobacterium avium [1] = assay: Antimycobacterial activity against Isoniazid, rifampicin, ofloxacin and ethambutol-resistant Mycobacterium avium 330/88 assessed as complete growth inhibition after 21 days; format: functional; conditions: 330/88, 504 h
# How it was run: (§1)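 M. tuberculosis 331/88 (H37Rv) inoculum diluted 10-3, M. avium 330/88 diluted 10-5. MIC is the lowest concentration giving complete growth inhibition. Isoniazid and p-aminosalicylic acid as references. Quadruplicate, repeated twice.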
# Mycobacterium kansasii [2] = assay: Antimycobacterial activity against Mycobacterium kansasii 235/80 assessed as complete growth inhibition after 7 days; format: functional; conditions: 235/80, 168 h
# How it was run: (§2)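 Dilutions of M. kansasii inoculum were 10-4 for strain 235/80 and 10-5 for clinical isolate 6509/96. MIC was the lowest concentration giving complete growth inhibition, run in quadruplicate and repeated twice.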
# Mycobacterium kansasii [3] = assay: Antimycobacterial activity against Mycobacterium kansasii 235/80 assessed as complete growth inhibition after 14 days; format: functional; conditions: 235/80, 336 h; how it was run: as §2
# Mycobacterium kansasii [4] = assay: Antimycobacterial activity against Mycobacterium kansasii 235/80 assessed as complete growth inhibition after 21 days; format: functional; conditions: 235/80, 504 h; how it was run: as §2
# Mycobacterium kansasii [5] = assay: Antimycobacterial activity against clinical isolate Mycobacterium kansasii 6509/96 assessed as complete growth inhibition after 7 days; format: functional; conditions: 6509/96, 168 h; how it was run: as §2
# Mycobacterium kansasii [6] = assay: Antimycobacterial activity against clinical isolate Mycobacterium kansasii 6509/96 assessed as complete growth inhibition after 14 days; format: functional; conditions: 6509/96, 336 h; how it was run: as §2
# Mycobacterium kansasii [7] = assay: Antimycobacterial activity against clinical isolate Mycobacterium kansasii 6509/96 assessed as complete growth inhibition after 21 days; format: functional; conditions: 6509/96, 504 h; how it was run: as §2
# [8] = Inhibition of Mycobacterium tuberculosis H37Rv isocitrate lyase assessed as glyoxylate phenyl hydrazone formation at 10 uM
# HepG2 = assay: Cytotoxicity against human HepG2 cells assessed as reduction in cell viability after 24 hrs by MTS assay; format: cell-based; conditions: HepG2, 24 h
# How it was run: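 HepG2 hepatocellular carcinoma cells (passage 3–4) were grown in Eagle's MEM with 10% FBS, 1% L-glutamine and non-essential amino acids. Compounds were added from DMSO at eight concentrations in triplicate, with 10% DMSO as the 0% viability control. Viability was read by tetrazolium salt reduction (CellTiter 96 AQueous One). IC50 is the concentration reducing viability to 50% of control.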
# [9] = tested on: Mycobacterium tuberculosis; assay: Antimycobacterial activity against Mycobacterium tuberculosis H37Rv 331/88 assessed as complete growth inhibition after 14 days; format: functional; conditions: H37Rv 331/88, 336 h; how it was run: as §1
# [10] = tested on: Mycobacterium tuberculosis; assay: Antimycobacterial activity against Mycobacterium tuberculosis H37Rv 331/88 assessed as complete growth inhibition after 21 days; format: functional; conditions: H37Rv 331/88, 504 h; how it was run: as §1
# Mycobacterium avium [11] = assay: Antimycobacterial activity against Isoniazid, rifampicin, ofloxacin and ethambutol-resistant Mycobacterium avium 330/88 assessed as complete growth inhibition after 14 days; format: functional; conditions: 330/88, 336 h; how it was run: as §1
# [12] = Selectivity index, ratio of IC50 for human HepG2 cells to MIC for atypical mycobacteria
# How it was run: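 Selectivity index = HepG2 IC50 / MIC. HepG2 cells (passage 3–4) grown in Eagle's MEM with 10% FBS, L-glutamine and non-essential amino acids. Compounds added from DMSO, eight concentrations in triplicate, tetrazolium-reduction colorimetric read-out. IC50 is the concentration reducing viability to 50% of control; 10% DMSO as 0% viability.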
# [13] = Selectivity index, ratio of IC50 for human HepG2 cells to MIC for Mycobacterium tuberculosis H37Rv; format: toxicity, cell-based; conditions: read-out: Selectivity Index
# How it was run: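 Selectivity index = HepG2 IC50 / MIC. HepG2 cells (passage 3–4) grown in Eagle's MEM with 10% FBS, L-glutamine and non-essential amino acids. Compounds added from DMSO, eight concentrations in triplicate, tetrazolium-reduction colorimetric read-out.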
# [14] = Selectivity index, ratio of IC50 for human HepG2 cells to MIC for Trichophyton mentagrophytes 445
SMILES,MIC (Mycobacterium avium [1]),MIC (Mycobacterium kansasii [2]),MIC (Mycobacterium kansasii [3]),MIC (Mycobacterium kansasii [4]),MIC (Mycobacterium kansasii [5]),MIC (Mycobacterium kansasii [6]),MIC (Mycobacterium kansasii [7]),inhibition [8],IC50 (HepG2),MIC [9],MIC [10],MIC (Mycobacterium avium [11]),Selectivity Index [12],selectivity ratio [13],Selectivity Index [14]
O=C(Nc1ccc(Cl)cc1)c1cc(Cl)ccc1OC(=O)N(c1ccccc1)c1ccccc1,250 µM,32 µM,125 µM,125 µM,32 µM,62.5 µM,62.5 µM,20%,> 100 µM,250 µM,250 µM,250 µM,,,
CN(C(=O)Oc1ccc(Cl)cc1C(=O)Nc1ccc(Cl)cc1)c1ccccc1,250 µM,62.5 µM,125 µM,125 µM,32 µM,62.5 µM,125 µM,17%,289 µM,32 µM,32 µM,250 µM,<=9,9,
CN(C(=O)Oc1ccccc1C(=O)Nc1ccccc1)c1ccccc1,> 1000 µM,250 µM,500 µM,500 µM,250 µM,500 µM,1000 µM,3%,280 µM,250 µM,250 µM,> 1000 µM,<=1.1,1.1,
CN(C)C(=O)Oc1ccccc1C(=O)Nc1ccccc1,1000 µM,1000 µM,1000 µM,1000 µM,1000 µM,1000 µM,1000 µM,10%,5990 µM,1000 µM,1000 µM,1000 µM,6,6,
CN(C)C(=O)Oc1ccc(Cl)cc1C(=O)Nc1ccc(Br)cc1,62.5 µM,62.5 µM,125 µM,125 µM,62.5 µM,62.5 µM,62.5 µM,9%,342 µM,16 µM,16 µM,62.5 µM,<=5.5,21.4,
CN(C(=O)Oc1ccc(Cl)cc1C(=O)Nc1ccc(C(F)(F)F)cc1)c1ccccc1,250 µM,125 µM,125 µM,125 µM,125 µM,125 µM,125 µM,16%,> 100 µM,125 µM,125 µM,250 µM,,,
O=C(Nc1ccccc1)c1ccccc1OC(=O)N(c1ccccc1)c1ccccc1,62.5 µM,62.5 µM,125 µM,125 µM,125 µM,125 µM,125 µM,8%,211 µM,125 µM,125 µM,62.5 µM,1.7,1.7,
O=C(Nc1ccc(F)cc1)c1cc(Cl)ccc1O,32 µM,8 µM,16 µM,16 µM,8 µM,16 µM,16 µM,14%,26.1 µM,8 µM,8 µM,16 µM,0.8,3.3,3.3
O=C(Nc1ccc(F)cc1)c1cc(Cl)ccc1OC(=O)N(c1ccccc1)c1ccccc1,250 µM,62.5 µM,62.5 µM,62.5 µM,125 µM,125 µM,125 µM,22%,> 100 µM,250 µM,250 µM,250 µM,,,
CN(C)C(=O)Oc1ccc(Cl)cc1C(=O)Nc1ccc(C(F)(F)F)cc1,250 µM,250 µM,250 µM,250 µM,250 µM,250 µM,250 µM,11%,6510 µM,> 1000 µM,> 1000 µM,250 µM,,,
Nc1ccc(C(=O)O)c(O)c1 [AMINOSALICYLIC ACID],125 µM,125 µM,1000 µM,> 1000 µM,32 µM,125 µM,500 µM,10%,2240 µM,62.5 µM,62.5 µM,32 µM,<2.2,35.8,
CN(C(=O)Oc1ccc(Cl)cc1C(=O)Nc1ccc(F)cc1)c1ccccc1,250 µM,62.5 µM,125 µM,125 µM,62.5 µM,125 µM,125 µM,14%,512 µM,32 µM,62.5 µM,250 µM,<=8.2,8.2,
O=C(Nc1ccc(Br)cc1)c1cc(Cl)ccc1O,16 µM,4 µM,8 µM,8 µM,4 µM,8 µM,8 µM,13%,15.7 µM,4 µM,4 µM,8 µM,1,3.9,16
CN(C)C(=S)Oc1ccccc1C(=O)Nc1ccccc1,> 1000 µM,> 1000 µM,> 1000 µM,> 1000 µM,> 1000 µM,> 1000 µM,> 1000 µM,6%,> 500 µM,> 1000 µM,> 1000 µM,> 1000 µM,,,
O=C(Nc1ccc(C(F)(F)F)cc1)c1cc(Cl)ccc1O,8 µM,2 µM,4 µM,4 µM,2 µM,4 µM,4 µM,6%,0.36 µM,1 µM,2 µM,4 µM,,,
O=C(Nc1ccccc1)c1ccccc1O [SALICYLANILIDE],250 µM,125 µM,250 µM,250 µM,125 µM,250 µM,250 µM,9%,89.8 µM,32 µM,125 µM,125 µM,0.36,0.7,
O=C(O)CC[N+](=O)[O-],> 1000 µM,> 1000 µM,> 1000 µM,> 1000 µM,> 1000 µM,> 1000 µM,> 1000 µM,25%,692 µM,,> 1000 µM,> 1000 µM,<0.7,< 0.7,
CN(C(=O)Oc1ccc(Cl)cc1C(=O)Nc1ccc(Br)cc1)c1ccccc1,250 µM,32 µM,125 µM,125 µM,32 µM,62.5 µM,125 µM,14%,945 µM,32 µM,32 µM,250 µM,<=29.5,29.5,
O=C(Nc1ccc(Br)cc1)c1cc(Cl)ccc1OC(=O)N(c1ccccc1)c1ccccc1,250 µM,32 µM,125 µM,125 µM,32 µM,62.5 µM,62.5 µM,19%,> 100 µM,250 µM,250 µM,250 µM,,,
O=C(Nc1ccc(C(F)(F)F)cc1)c1cc(Cl)ccc1OC(=O)N(c1ccccc1)c1ccccc1,250 µM,125 µM,125 µM,125 µM,125 µM,125 µM,125 µM,21%,> 100 µM,125 µM,125 µM,250 µM,,,
